Holding throughout (format): functional
Experiment [1] deals with Mythimna separata. Nature of the experiment: Larvicidal activity against Mythimna separata (Oriental armyworm) in compound treated corn leaves at 100 mg/L at 25 +/- 1 degC measured after 4 days.
Experiment [2] concerns Mythimna separata. Nature of the experiment: (§1) Larvicidal activity against Mythimna separata (Oriental armyworm) in compound treated corn leaves at […] at 25 +/- 1 degC measured after 4 days.
Experiment [3] deals with Mythimna separata. The experiment can be described thus: Larvicidal activity against Mythimna separata (Oriental armyworm ) in compound treated corn leaves at 0.5 mg/L at 25 +/- 1 degC measured after 4 days. The method in brief:
(§2)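 Foliar-application assay on laboratory-reared Oriental armyworm (Mythimna (Pseudaletia) separata), run at 25 ± 1 °C. Larvae were scored dead or alive, and mortality was corrected by Abbott's formula on a 0–100% scale, where 0 = no activity and 100 = total kill. Bioassays were repeated as statistics required.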

For experiment [4], the system named is Mythimna separata. The experiment can be described thus: Larvicidal activity against Mythimna separata (Oriental armyworm) in compound treated corn leaves at 1 mg/L at 25 +/- 1 degC measured after 4 days. The method in brief: as §2
Experiment [5] has as its system Mythimna separata. Described as §1. The source holds these as a separate data set.
For experiment [6], the system named is Mythimna separata. The experiment can be described thus: Larvicidal activity against Mythimna separata (Oriental armyworm) in compound treated corn leaves at 5 mg/L at 25 +/- 1 degC measured after 4 days.
Experiment [7] concerns Mythimna separata. The experiment can be described thus: Larvicidal activity against Mythimna separata (Oriental armyworm) in compound treated corn leaves at 10 mg/L at 25 +/- 1 degC measured after 4 days.
For experiment [8], the system named is Mythimna separata. Nature of the experiment: Larvicidal activity against Mythimna separata (Oriental armyworm) in compound treated corn leaves at 25 mg/L at 25 +/- 1 degC measured after 4 days.
For experiment [9], the system named is Mythimna separata. Nature of the experiment: Larvicidal activity against Mythimna separata (Oriental armyworm) in compound treated corn leaves at 50 mg/L at 25 +/- 1 degC measured after 4 days. The method in brief: as §2

This passage reports Activity results from ChEMBL document CHEMBL3045515, “Insecticidal benzoylphenylurea-S-carbamate: a new propesticide with two effects of both benzoylphenylureas and carbamates” (2007).

Molecules are shown by their SMILES.

For the compound `O=C(NC(=O)c1c(F)cccc1F)Nc1ccc(Cl)cc1` [DIFLUBENZURON], the Activity was found to be 0% in experiment [1]; 45% in experiment [2]; 100% in [3]; 100% in experiment [4]; 100% in experiment [5]; 100% in experiment [6]. Also, the Activity in experiment [7], in experiment [8] and in experiment [9] was 100% throughout.

Take `CNC(=O)ON=C(C)SC` [METHOMYL]: the Activity in [1] was 100%; in experiment [5], 0%; in experiment [6], 62%; in experiment [7] it was 100%.

As to `Cc1cccc(OC(=O)N(C)SN(C(=O)NC(=O)c2c(F)cccc2F)c2ccc(C(F)(F)F)cc2)c1` [Penfluron-S-MTMC], the Activity in experiment [2] came out at 15%; in [3] it was 95%; in experiment [4], 100%; in experiment [5] it was 100%; in experiment [6], 100%; in [7], 100%. The Activity in [8] and in [9] was 100% each time.

Turning to `O=C(NC(=O)c1ccccc1Cl)Nc1ccc(OC(F)(F)F)cc1` [TRIFLUMURON], the Activity in experiment [1] was 0%; in experiment [2] it was 20%; in experiment [3], 40%; in [4], 95%; in experiment [5], 100%; in [6] it was 100%. Moreover, the Activity in experiment [7], in experiment [8] and in experiment [9] was 100% in each case.
